Screens (PubChem BioAssay)
PGC1a Ac signal: compounds raising PGC1a acetylation signal, primary screen, PGC1a modulator project, cell-based, U2OS, AlphaScreen, signal-increasing mode. overnight. activation, % at 15.6 µM. hit rate 0.21% among 350,000. AID 651723, 2012;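 active = every replicate reaching activation of at least 50%, whatever the mean replicate activation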;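 also: hits raise the AlphaScreen acetylation signal above neutral controls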
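Test system: U2OS cells expressing flag-PGC1a plus GCN5; Amount: 7000 U2OS cells per well; Compound: single test concentration per compound; Incubation: compound overnight at 37 °C, each detection step 1 h RT; Signal: AlphaScreen lysate read.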
Numbers without * were called inactive. These entries were drawn from the full list.

`CC1CCCN(C(=O)Cc2ccc(F)cc2)C1` (stereo unspecified) gave PGC1a Ac signal -75.
Screening CCOC(=O)c1c(C)n(C)c2cc(Br)c(O)c(O)c12 returned PGC1a Ac signal -47.
`COc1ccc(CCNc2ccc(C(CC(N)=O)NC(=O)c3cc(C)cc(C)c3)cc2[N+](=O)[O-])cc1` (stereo unspecified) gave PGC1a Ac signal -46.
For O=C(Nc1c(F)cccc1F)c1ccc(-n2cncn2)nc1 the results were PGC1a Ac signal 53*.
O=C(c1cc(-c2ccccc2)nc2ccccc12)N1N=C(C(F)F)CC1(O)C(F)F (stereo unspecified) was read as PGC1a Ac signal -38.
`CCOC(=O)N1CCN(C(=O)c2cc(S(=O)(=O)N3CCCC3)cn2C)CC1` gave PGC1a Ac signal 74*.
`O=C(COC(=O)C1CC2CCCC(C1)C2=O)Nc1ccc(F)c(Cl)c1` (stereo unspecified) gave PGC1a Ac signal -48.
For C[C@H](CO)N1C[C@H](C)[C@@H](CN(C)CC2CCCCC2)Oc2c(NC(=O)c3nc4ccccc4s3)cccc2C1=O the results were PGC1a Ac signal -55.
CCC(=O)Nc1ccc(C(=O)Cn2ncc(Cl)c(Cl)c2=O)cc1 was read as PGC1a Ac signal 265*.
O=C1/C(=C\c2ccc(Cl)c(Cl)c2)CN(C(=O)CCN2CCOCC2)C/C1=C/c1ccc(Cl)c(Cl)c1 was read as PGC1a Ac signal -54.
For C[C@H](CO)N1C[C@H](C)[C@@H](CN(C)Cc2ccc3c(c2)OCO3)Oc2cc(Br)ccc2S1(=O)=O the results were PGC1a Ac signal 51*.
For COc1ccc(CCN2C(=O)N(c3ccc(OC)cc3)C(=O)C2CC(=O)Nc2ccccc2)cc1 (stereo unspecified) the results were PGC1a Ac signal -48.
Screening C[C@@H]1CN([C@@H](C)CO)C(=O)CCCn2cc(nn2)CO[C@H]1CN(C)S(=O)(=O)c1ccccc1 returned PGC1a Ac signal -47.
Oc1ccccc1/C=N/Nc1nc2ccccc2o1 was read as PGC1a Ac signal -41.
Screening Cc1noc(C)c1S(=O)(=O)Nc1ccc2c(c1)C(=O)N([C@@H](C)CO)C[C@@H](C)[C@@H](CN(C)CC1CCCCC1)OCCCC[C@@H](C)O2 returned PGC1a Ac signal -85.
CCC(=O)N(C)C[C@@H]1Oc2ncc(-c3ccc(C(=O)N(C)C)cc3)cc2C(=O)N([C@H](C)CO)C[C@@H]1C was read as PGC1a Ac signal -59.
For CCn1c(CNc2ccc(C)cc2)nnc1SCC(N)=O the results were PGC1a Ac signal 76*.
For C[C@@H]1CCCCO[C@H](CN(C)Cc2ccc3c(c2)OCO3)[C@@H](C)CN([C@@H](C)CO)C(=O)c2cc(NC(=O)Nc3ccc(C(F)(F)F)cc3)ccc2O1 the results were PGC1a Ac signal -53.
For CCOCCCNC(=O)c1ccccc1SC the results were PGC1a Ac signal -46.
For N#C[C@@H]1[C@@H](c2ccc(-c3ccccc3)cc2)[C@@H](CO)N1C(=O)Cc1ccncc1 the results were PGC1a Ac signal -63.
`O=C(CNc1cccc2ccccc12)N/N=C/C(Br)=C/c1ccccc1` gave PGC1a Ac signal 213*.
For O=S(=O)(c1ccc(Br)s1)N1CCN(Cc2ccc3c(c2)OCO3)CC1 the results were PGC1a Ac signal -47.
Screening O=C(O)c1cc(N2CCCCC2)ccn1 returned PGC1a Ac signal -48.
Screening c1ccc(N2CCN(c3ccccc3)C2c2ccncc2)cc1 returned PGC1a Ac signal -91.
Screening CC(=O)Nc1cccc(OCC(=O)Nc2ccccc2)c1 returned PGC1a Ac signal 51*.
`COc1ccc2c(c1)sc1nc(-c3ccccc3)cn12` gave PGC1a Ac signal 71*.
O=C1Nc2ccccc2N=C(c2ccccc2)C1N(Cc1ccc(F)cc1)C(=O)c1cccnc1 (stereo unspecified) was read as PGC1a Ac signal -41.
COc1cccc2sc(Nc3nc(-c4ccccn4)cs3)nc12 was read as PGC1a Ac signal 60*.
For C=CCNC(=O)c1ccc(CN2CCC(Cc3ccccc3)CC2)cc1 the results were PGC1a Ac signal -48.
Screening C=C1C(=O)O[C@@H]2[C@H]1[C@@H](OC(=O)/C(C)=C/C)C/C(C)=C\C(=O)/C=C(\C)[C@@H]2O returned PGC1a Ac signal 198*.
`COc1ccccc1C(=O)Nc1ccc2c(c1)C(=O)N(C)C[C@H](OC)[C@H](C)CN(CC1CC1)[C@@H](C)CO2` gave PGC1a Ac signal -52.
`Cn1ncc2c(O/N=C(\N)c3ccc(C(C)(C)C)cc3)ncnc21` gave PGC1a Ac signal -96.
`OCc1ccc2c(c1)c(-c1ccc3c(c1)OCCO3)c(-c1ccccc1)n2-c1ccccc1` gave PGC1a Ac signal 178*.
For C=CCNC(=O)CC1Nc2c3ccccc3nc(=S)n2C1=O (stereo unspecified) the results were PGC1a Ac signal -41.
N=c1sccn1CC(=O)Nc1ccccc1Sc1ccccc1 was read as PGC1a Ac signal -73.
For Cc1ccc(-c2cnc3c(c2)C(=O)N([C@H](C)CO)C[C@H](C)[C@@H](CN(C)C)O3)cc1 the results were PGC1a Ac signal -50.
Screening COc1ccc(CCNC(=O)c2ccc(Cl)cc2)cc1 returned PGC1a Ac signal 81*.
For Cc1ccc(-c2nc(NC(=O)c3nn(C)cc3[N+](=O)[O-])sc2C)cc1C the results were PGC1a Ac signal -91.
Screening CCCCN(C)C1CCN(C(=S)Nc2cccc(OC)c2)CC1 returned PGC1a Ac signal -52.
`O=C(Cc1ccccc1)N1CC[C@@H]2[C@H]1c1cc(C#Cc3ccccc3)ccc1N[C@@H]2CO` gave PGC1a Ac signal 64*.
`C[C@@H]1CN([C@H](C)CO)C(=O)c2cc(/C=C/c3ccccc3)cnc2O[C@@H]1CN(C)Cc1cccnc1` gave PGC1a Ac signal -65.
For O=C(Nc1cccc(OC(F)(F)F)c1)c1ccc(-c2cccnc2)c2ccoc12 the results were PGC1a Ac signal 59*.
Screening Clc1ccccc1CN1CCSCC1 returned PGC1a Ac signal -47.
CC(C)NC(=O)Nc1ccc2c(c1)C(=O)N([C@H](C)CO)C[C@@H](C)[C@H](CN(C)S(=O)(=O)c1ccccc1)OCCCC[C@@H](C)O2 was read as PGC1a Ac signal -44.
Screening Cc1ccc(S(=O)(=O)N[C@H]2C=C[C@H](CC(=O)NCCN3CCCCC3)O[C@H]2CO)cc1 returned PGC1a Ac signal -46.
Cc1ccc(S(=O)(=O)N(C)C[C@@H]2Oc3cc(C#Cc4ccncc4)ccc3S(=O)(=O)N([C@H](C)CO)C[C@H]2C)cc1 was read as PGC1a Ac signal -42.
`CC(C)C#Cc1ccc([C@@H]2[C@H](CO)N3C(=O)CN(C(=O)NC4CCCC4)C[C@@H]23)cc1` gave PGC1a Ac signal -107.
Screening N#CCc1ccc(NC(=O)/C=C/c2ccc([N+](=O)[O-])o2)cc1 returned PGC1a Ac signal 299*.
Cc1cc(C)c2nc(N3CCCC(C(=O)N4CCC(C(N)=O)CC4)C3)sc2c1 (stereo unspecified) was read as PGC1a Ac signal -40.
CC1CCN(S(=O)(=O)c2ccc(Oc3ccc([N+](=O)[O-])cc3)cc2)CC1 was read as PGC1a Ac signal -54.
Screening CCN1C(=O)CCCc2ccccc21 returned PGC1a Ac signal -68.
For C=C1C(=O)[C@]23C[C@H]1CCC2[C@@]1(C)C(C[C@@H]3O)[C@](C)(C(=O)OC)CC[C@@H]1OC(C)=O (stereo partly specified) the results were PGC1a Ac signal -103.
